The text below walks through data of ChEMBL document CHEMBL5143539, “Synthesis and evaluation of dual-action kanglemycin-fluoroquinolone hybrid antibiotics” (Bioorg Med Chem Lett, 2022).

Molecules are shown by their SMILES. Converted amounts (≈) assume the structure as drawn. A value given as a limit tells only on which side of the number the result lay.

The test system of data set [1] is Staphylococcus aureus. The experiment in a line: Antibacterial activity against wild type Staphylococcus aureus assessed as inhibition of bacterial growth. It is filed as functional.
Data set [2] concerns Staphylococcus aureus. The data set can be described thus: Antibacterial activity against rifampicin resistant Staphylococcus aureus harboring RpoBH481Y mutant assessed as inhibition of bacterial growth. It counts as functional.
Data set [3] concerns Staphylococcus aureus. The data set can be described thus: Antibacterial activity against ciprofloxacin resistant Staphylococcus aureus harboring ParCS80F and GyrAS84L double mutant assessed as inhibition of bacterial growth. It is filed as functional.
In a further data set the test system is Escherichia coli. The experiment in a line: Antibacterial activity against Escherichia coli assessed as inhibition of bacterial growth. It is filed as functional. In a few lines:
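Run in duplicate, with the same result obtained in each trial.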

Data set [4] relates to Staphylococcus aureus. The experiment in a line: Antibacterial activity against Staphylococcus aureus harboring RpoBH481Y/ParCS80F/GyrAS84L triple mutant assessed as inhibition of bacterial growth. It is filed as functional.
Another data set relates to HEK293. The data set can be described thus: Cytotoxicity against HEK293 cells. It is filed as toxicity, cell-based, Homo sapiens.

What is called MIC is the least concentration at which growth counts as inhibited. Usually IC50 stands for the midpoint of a concentration-inhibition curve. Turning to `COc1c(N2C[C@@H]3CCCN(CCCNc4cc(O)c5nc6c7c8c9c(C)c(O)c7c(=O)c(c-6oc5c4)NC(=O)/C(C)=C\C=C\[C@H](C(C)OC(=O)C(C)(C)CC(=O)O)[C@H](O)[C@@H](C)[C@@H](O)[C@@H](C)[C@H](OC(C)=O)[C@H](C)[C@@H](O[C@H]4C[C@@H]5OCO[C@@H]5[C@@H](C)O4)/C=C/O[C@@](C)(O9)C8=O)[C@@H]3C2)c(F)cc2c(=O)c(C(=O)O)cn(C3CC3)c12` (some centres not stated), the minimum inhibitory concentration (MIC) with Staphylococcus aureus [1] is 1 µg/mL (≈ 0.648 µM); with Staphylococcus aureus [2], 16 µg/mL (≈ 10.4 µM); with Staphylococcus aureus [3], 1 µg/mL (≈ 0.648 µM); in the data set with Escherichia coli it was more than 64 µg/mL; in the data set on Staphylococcus aureus [4] it was more than 64 µg/mL. Moreover, in the data set on HEK293, the IC50 was found to be 38 µg/mL (≈ 24.6 µM).
As to `N[C@@H]1CCCCN(c2c(F)cc3c(=O)c(C(=O)O)cn(C4CC4)c3c2Cl)C1` [BESIFLOXACIN], the MIC in the data set with Staphylococcus aureus [1] came to 0.031 µg/mL (≈ 0.0787 µM); in the data set with Staphylococcus aureus [2], 0.031 µg/mL (≈ 0.0787 µM); with Staphylococcus aureus [3] it was 0.5 µg/mL (≈ 1.27 µM); with Escherichia coli, 0.25 µg/mL (≈ 0.635 µM); in the data set with Staphylococcus aureus [4], 0.5 µg/mL (≈ 1.27 µM).
As for `CO/N=C1\CN(c2nc3c(cc2F)c(=O)c(C(=O)O)cn3C2CC2)CC1CN` (configuration not stated) [GEMIFLOXACIN], the MIC was determined as 0.016 µg/mL (≈ 0.0411 µM) in the data set with Staphylococcus aureus [1]; 0.016 µg/mL (≈ 0.0411 µM) in the data set on Staphylococcus aureus [2]; 1 µg/mL (≈ 2.57 µM) in the data set with Staphylococcus aureus [3]; 0.0078 µg/mL (≈ 0.02 µM) in the data set with Escherichia coli; 1 µg/mL (≈ 2.57 µM) in the data set on Staphylococcus aureus [4].
Take `CC(=O)O[C@H]1[C@H](C)[C@H](O)[C@H](C)[C@@H](O)[C@@H](C(C)OC(=O)C(C)(C)CC(=O)O)/C=C/C=C(/C)C(=O)Nc2c3oc4cc(NCCCN5CCN(c6cc7c(cc6F)c(=O)c(C(=O)O)cn7C6CC6)CC5)cc(O)c4nc-3c3c4c(c(C)c(O)c3c2=O)O[C@](C)(O/C=C/[C@H](O[C@H]2C[C@@H]3OCO[C@@H]3[C@@H](C)O2)[C@H]1C)C4=O` (some centres not stated): the MIC in the data set with Staphylococcus aureus [1] was 4 µg/mL (≈ 2.71 µM); in the data set with Staphylococcus aureus [2] it was 8 µg/mL (≈ 5.43 µM); in the data set with Staphylococcus aureus [3], 4 µg/mL (≈ 2.71 µM); with Escherichia coli it was 16 µg/mL (≈ 10.9 µM); in the data set with Staphylococcus aureus [4] it was more than 64 µg/mL. In the data set with HEK293, the IC50 was found to be 44 µg/mL (≈ 29.9 µM).
Take `CC(=O)O[C@H]1[C@H](C)[C@H](O)[C@H](C)[C@@H](O)[C@@H](C(C)OC(=O)C(C)(C)CC(=O)O)/C=C/C=C(/C)C(=O)Nc2c3oc4cc(N5CCCn6nc(C(=O)N7Cc8cc(-c9ccc%10c(=O)c(C(=O)O)cn(C%11CC%11)c%10c9OC(F)F)ccc8[C@H]7C)cc6C5)cc(O)c4nc-3c3c4c(c(C)c(O)c3c2=O)O[C@](C)(O/C=C/[C@H](O[C@H]2C[C@@H]3OCO[C@@H]3[C@@H](C)O2)[C@H]1C)C4=O` (some centres not stated): the MIC is 16 µg/mL (≈ 9.55 µM) with Staphylococcus aureus [1]; more than 64 µg/mL in the data set on Staphylococcus aureus [2]; 16 µg/mL (≈ 9.55 µM) in the data set on Staphylococcus aureus [3]; more than 64 µg/mL in the data set on Escherichia coli; more than 64 µg/mL with Staphylococcus aureus [4]. In the data set on HEK293, the IC50 is more than 64 µg/mL.
`CC(=O)O[C@H]1[C@H](C)[C@H](O)[C@H](C)[C@@H](O)[C@@H](C(C)OC(=O)C(C)(C)CC(=O)O)/C=C/C=C(/C)C(=O)Nc2c3oc4cc(N5CCC(CCCC(=O)N6Cc7cc(-c8ccc9c(=O)c(C(=O)O)cn(C%10CC%10)c9c8OC(F)F)ccc7[C@H]6C)CC5)cc(O)c4nc-3c3c4c(c(C)c(O)c3c2=O)O[C@](C)(O/C=C/[C@H](O[C@H]2C[C@@H]3OCO[C@@H]3[C@@H](C)O2)[C@H]1C)C4=O` (some centres not stated): the MIC in the data set with Staphylococcus aureus [1] is 64 µg/mL (≈ 38.4 µM); in the data set with Staphylococcus aureus [2], more than 64 µg/mL; in the data set on Staphylococcus aureus [3], 64 µg/mL (≈ 38.4 µM); with Escherichia coli it was more than 64 µg/mL; with Staphylococcus aureus [4], more than 64 µg/mL. Also, the IC50 in the data set with HEK293 was more than 64 µg/mL.
In the case of `N[C@@H]1[C@H]2CN(c3nc4c(cc3F)c(=O)c(C(=O)O)cn4-c3ccc(F)cc3F)C[C@@H]12` [TROVAFLOXACIN], the MIC is 0.0078 µg/mL (≈ 0.0187 µM) in the data set with Staphylococcus aureus [1]; 0.016 µg/mL (≈ 0.0384 µM) with Staphylococcus aureus [2]; 1 µg/mL (≈ 2.4 µM) in the data set on Staphylococcus aureus [3]; 0.0078 µg/mL (≈ 0.0187 µM) in the data set with Escherichia coli; 1 µg/mL (≈ 2.4 µM) in the data set with Staphylococcus aureus [4].
Consider `CC(=O)O[C@H]1[C@H](C)[C@H](O)[C@H](C)[C@@H](O)[C@@H](C(C)OC(=O)C(C)(C)CC(=O)O)/C=C/C=C(/C)C(=O)Nc2c3oc4cc(NCCCN5Cc6cc(-c7ccc8c(=O)c(C(=O)O)cn(C9CC9)c8c7OC(F)F)ccc6[C@H]5C)cc(O)c4nc-3c3c4c(c(C)c(O)c3c2=O)O[C@](C)(O/C=C/[C@H](O[C@H]2C[C@@H]3OCO[C@@H]3[C@@H](C)O2)[C@H]1C)C4=O` (some centres not stated), for which the MIC is 4 µg/mL (≈ 2.55 µM) with Staphylococcus aureus [1]; 8 µg/mL (≈ 5.1 µM) with Staphylococcus aureus [2]; 16 µg/mL (≈ 10.2 µM) in the data set on Staphylococcus aureus [3]; more than 64 µg/mL in the data set with Escherichia coli; more than 64 µg/mL in the data set with Staphylococcus aureus [4]. In the data set with HEK293, this molecule came in with an IC50 of more than 64 µg/mL.
With `COc1c(N2CCNC(C)C2)c(F)cc2c(=O)c(C(=O)O)cn(C3CC3)c12` (configuration not stated) [GATIFLOXACIN], the MIC in the data set on Staphylococcus aureus [1] amounted to 0.063 µg/mL (≈ 0.168 µM); in the data set on Staphylococcus aureus [2] it was 0.063 µg/mL (≈ 0.168 µM); in the data set on Staphylococcus aureus [3], 2 µg/mL (≈ 5.33 µM); in the data set with Escherichia coli it was 0.016 µg/mL (≈ 0.0426 µM); in the data set on Staphylococcus aureus [4], 2 µg/mL (≈ 5.33 µM).
On to `COc1c(N2CCN(C(=O)CC(C)(C)C(=O)OC(C)[C@H]3/C=C/C=C(/C)C(=O)NC4=CC(=O)c5c(c(O)c(C)c6c5C(=O)[C@@](C)(O/C=C/[C@H](O[C@H]5C[C@@H]7OCO[C@@H]7[C@@H](C)O5)[C@@H](C)[C@@H](OC(C)=O)[C@H](C)[C@H](O)[C@H](C)[C@H]3O)O6)C4=O)C(C)C2)c(F)cc2c(=O)c(C(=O)O)cn(C3CC3)c12` (some centres not stated), for which the MIC in the data set with Staphylococcus aureus [1] is 64 µg/mL (≈ 47.8 µM); with Staphylococcus aureus [2] it was more than 64 µg/mL; with Staphylococcus aureus [3], 32 µg/mL (≈ 23.9 µM); in the data set with Escherichia coli, more than 64 µg/mL; with Staphylococcus aureus [4] it was more than 64 µg/mL. In addition, the IC50 with HEK293 was found to be 21 µg/mL (≈ 15.7 µM).
As to `O=C(O)c1cn(C2CC2)c2cc(N3CCNCC3)c(F)cc2c1=O` [CIPROFLOXACIN], the MIC in the data set with Staphylococcus aureus [1] stood at 0.25 µg/mL (≈ 0.754 µM); with Staphylococcus aureus [2], 0.25 µg/mL (≈ 0.754 µM); in the data set on Staphylococcus aureus [3], 32 µg/mL (≈ 96.6 µM).
In the case of `COc1c(N2C[C@@H]3CCCN[C@@H]3C2)c(F)cc2c(=O)c(C(=O)O)cn(C3CC3)c12` [MOXIFLOXACIN], the MIC was 0.016 µg/mL (≈ 0.0399 µM) in the data set with Staphylococcus aureus [1], 0.016 µg/mL (≈ 0.0399 µM) in the data set with Staphylococcus aureus [2] and 0.031 µg/mL (≈ 0.0772 µM) in the data set with Escherichia coli.
For the molecule `C[C@H]1NCc2cc(-c3ccc4c(=O)c(C(=O)O)cn(C5CC5)c4c3OC(F)F)ccc21` [GARENOXACIN], the MIC with Staphylococcus aureus [1] was 0.016 µg/mL (≈ 0.0375 µM); in the data set on Staphylococcus aureus [2], 0.016 µg/mL (≈ 0.0375 µM); in the data set with Staphylococcus aureus [3], 0.5 µg/mL (≈ 1.17 µM); with Escherichia coli it was 0.016 µg/mL (≈ 0.0375 µM); in the data set on Staphylococcus aureus [4], 0.5 µg/mL (≈ 1.17 µM).
For `CNC1CCCN(c2c(F)cc3c(=O)c(C(=O)O)cn(C4CC4)c3c2OC)C1` (configuration not stated) [BALOFLOXACIN], the MIC in the data set on Staphylococcus aureus [1] is 0.13 µg/mL (≈ 0.334 µM); in the data set with Staphylococcus aureus [2], 0.13 µg/mL (≈ 0.334 µM); with Staphylococcus aureus [3], 4 µg/mL (≈ 10.3 µM); in the data set with Escherichia coli, 0.5 µg/mL (≈ 1.28 µM); with Staphylococcus aureus [4] it was 4 µg/mL (≈ 10.3 µM).
Regarding `C[C@H]1COc2c(C3(N)CC3)c(F)cc3c(=O)c(C(=O)O)cn1c23` [PAZUFLOXACIN], the MIC in the data set with Staphylococcus aureus [1] was 0.13 µg/mL (≈ 0.408 µM); in the data set with Staphylococcus aureus [2] it was 0.13 µg/mL (≈ 0.408 µM); in the data set on Staphylococcus aureus [3] it was 4 µg/mL (≈ 12.6 µM); with Escherichia coli, 0.016 µg/mL (≈ 0.0503 µM); in the data set with Staphylococcus aureus [4], 4 µg/mL (≈ 12.6 µM).
For the molecule `CC(=O)O[C@H]1[C@H](C)[C@H](O)[C@H](C)[C@@H](O)[C@@H](C(C)OC(=O)C(C)(C)CC(=O)O)/C=C/C=C(/C)C(=O)NC2=CC(=O)c3c(c(O)c(C)c4c3C(=O)[C@@](C)(O/C=C/[C@H](O[C@H]3C[C@@H]5OCO[C@@H]5[C@@H](C)O3)[C@H]1C)O4)C2=O` (some centres not stated), the MIC in the data set with Staphylococcus aureus [1] was 0.25 µg/mL (≈ 0.255 µM); with Staphylococcus aureus [2], more than 64 µg/mL; with Staphylococcus aureus [3], 0.25 µg/mL (≈ 0.255 µM); with Escherichia coli, more than 64 µg/mL; with Staphylococcus aureus [4], more than 64 µg/mL.
